# Rows were chosen to be rich in hits. Some 1.2% of all compounds tested hit in one or more screens of this group.
# zfTRPN1 agonist – activates the zebrafish TRPN1 channel; HEK293 zebrafish TRPN1-YFP, Fluo-8 calcium fluorescence; 100% = response to 87 µM carbachol; activation, % at 3 µM; 220,000 compounds, 0.18% hits;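 active = activation above its plate's cutoff, the mean activation of test wells on that plate plus 3 SD, cut at about 19% in these data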;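 note: 0% = DMSO alone and 100% = 87 µM carbachol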
#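 System: zebrafish TRPN1-YFP in HEK293 cells / Dosing: 3 µM single point / Timing: dye loading 1 h at 37 °C, then 30 min room temperature / Signal: Fluo-8 calcium fluorescence, excitation 470-495 nm, emission 515-575 nm / Read-out basis: percent activation from peak over basal fluorescence ratio, control-normalized / Control set: high carbachol 87 µM, low DMSO alone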
# CRFR2-BP antag – CRF-BP/CRF-R2 complex antagonism | 350,000 compounds, 0.59% hits | inhibition, % at 11.8 µM | HEK293 CRF-R2/CRF-BP, CRF-induced calcium fluorescence;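 active = inhibition of the ligand-induced calcium signal above about 50% at the single tested concentration, limit read from the data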
# TRPML3 agonist – human mucolipin-3 channel agonism; HEK293 TRPML3-YFP, Fluo-8 calcium fluorescence; 100% = the carbachol control signal; activation, % at 3 µM; 220,000 compounds, 0.29% hits; AID 1448;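 active = activation above its plate's cutoff, the mean activation of the plate's test wells plus 3 SD, cut at about 12% in these data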;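 note: 0% = DMSO only wells and 100% = carbachol wells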
# Target sequence (Q8TDD5 whole entry, looked up): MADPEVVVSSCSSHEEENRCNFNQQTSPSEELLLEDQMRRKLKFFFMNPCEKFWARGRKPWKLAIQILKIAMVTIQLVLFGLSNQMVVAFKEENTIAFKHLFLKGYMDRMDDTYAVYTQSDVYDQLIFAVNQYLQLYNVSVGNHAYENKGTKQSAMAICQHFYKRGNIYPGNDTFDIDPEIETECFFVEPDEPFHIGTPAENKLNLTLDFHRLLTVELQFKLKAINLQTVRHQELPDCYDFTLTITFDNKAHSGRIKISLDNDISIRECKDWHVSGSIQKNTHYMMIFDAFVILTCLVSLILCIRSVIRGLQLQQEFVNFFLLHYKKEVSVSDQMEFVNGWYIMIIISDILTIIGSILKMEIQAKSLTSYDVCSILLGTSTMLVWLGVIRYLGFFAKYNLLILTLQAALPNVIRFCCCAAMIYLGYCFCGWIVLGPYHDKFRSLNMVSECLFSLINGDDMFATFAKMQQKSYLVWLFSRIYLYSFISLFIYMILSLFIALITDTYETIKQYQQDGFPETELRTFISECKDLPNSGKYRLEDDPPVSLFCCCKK
#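 Material: TRPML3-YFP stable HEK293 cells | Dosing: One concentration, 3 µM nominal, 0.3% DMSO | Timing: 125 s total fluorescence read per well | Technique: Fluo-8 calcium dye fluorescence, ex 470-495, em 515-575 nm | Measure: Percent activation from peak-to-basal fluorescence ratio, scaled between DMSO and carbachol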
# CRFR2-BP ag – agonists of human CRF-binding protein/CRF-R2 receptor complex; 350,000 compounds, 0.46% hits; HEK293 CRF-R2/CRF-BP, calcium dye fluorescence (FLIPR); percent of saturating CRF peptide response; activation, % at 13.2 µM;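 active = activation of at least 50%, plus an integration ratio under a set limit after plate pattern correction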;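 note: plate controls were neutral control wells without compound for no effect and CRF at EC100 for full effect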
# The depositor's hits bear a star; x = not tested or not shown.
SMILES,zfTRPN1 agonist,CRFR2-BP antag,TRPML3 agonist,CRFR2-BP ag
Cc1cccc(-n2c(SCC(=O)N3CC(=O)Nc4ccccc43)nc3ccccc3c2=O)c1C,10,55*,2,4
CCN(CC)c1ccc(/C=C/C(=O)C2C(=O)C=C(C)OC2=O)cc1 (stereo not given),35*,-476,16*,377*
CCCCN(C)CC(O)Cn1cc(/C=C/C(=O)c2cccs2)c2ccccc21 (stereo not given),5,-94,4,33
Cn1cccc1C(=O)NCCc1ccccc1,x,-4,x,0
O=[N+]([O-])c1cccc(-c2cn3nc(-c4ccccc4)c(-c4ccccc4)nc3n2)c1,1,-14,1,14
COc1ccc(CCNC(=O)COC(=O)CCC(=O)c2ccc(F)cc2)cc1,0,5,1,0
CN(C)CCCNC(=O)C[C@H]1C[C@H](C(=O)N2CCOCC2)[C@@]2(C)c3[nH]c4ccc(Cl)cc4c3CCN2C1=O,x,95*,x,1
Nc1nonc1-n1nnc(C(=O)N/N=C/c2ccccc2)c1CSc1ccc(Cl)cc1,0,-77,1,110*
CSC1=NCCN1C(=O)Cc1ccc(Cl)cc1,1,50*,0,0
Cc1ccc(NC(=O)Cn2ncn3c(cc4ccccc43)c2=O)cc1F,x,60*,x,-1
Cc1ccc(OCCNC(=O)/C=C/c2ccc([N+](=O)[O-])cc2)cc1C,-1,13,1,-1
CC(=O)OC1COC(OC2C(O)C(C)OC(OC3C(OC4CCC5(C)C(CCC6(C)C5CC=C5C7CC(C)(C)CCC7(C(=O)O)CCC56C)C4(C)CO)OCC(O)C3O)C2O)C(O)C1OC(C)=O (stereo not given),123*,x,95*,x
Cc1ccc(S(=O)(=O)N2c3ccccc3OCC2C(C)(C)C)cc1 (stereo not given),-1,90*,0,4
O=C(N/N=C/c1cc([N+](=O)[O-])cc(Br)c1O)C12CC3CCC(CC(C3)C1)C2,1,-30,2,117*
O=C(CSc1nnc(C2COc3ccccc3O2)o1)N1CCCCC1 (stereo not given),1,11,0,0
CCOC(=O)c1ccc(NC(=O)Nc2ccc(F)cc2)cc1,21*,12,10,26
CCSc1ccccc1C(=O)N1CCC2(CC1)CC(=O)c1ccccc1O2,x,-6,x,0
COC1=C(Nc2ccc(O)cc2)C(=O)c2ccccc2C1=O,-2,31,-1,-1
NS(=O)(=O)c1ccc(OC(=O)CNC(=O)OCc2ccccc2)cc1,x,-5,x,-1
O=C(Nc1ccccc1F)C1CC1c1ccccc1 (stereo not given),-1,20,0,1
Cc1ccc2nc(Cl)c(/C=C/C(=O)c3ccco3)cc2c1,-1,101*,0,0
Cc1cc(C)cc(-n2nc(C)cc2N)c1,-2,0,0,-1
CC1c2cc3c(cc2CCN1CC(=O)Nc1ccccc1)OCCCO3 (stereo not given),x,-8,x,6
Cc1ccc(C(=O)Oc2ccc(C(=O)COC(=O)C3CC(=O)N(Cc4ccco4)C3)cc2)cc1 (stereo not given),2,8,2,2
OC(C#CCN1CCCCCC1)(c1ccccc1)c1cccnc1 (stereo not given),0,117*,1,-1
SMILES,zfTRPN1 agonist,CRFR2-BP antag,TRPML3 agonist,CRFR2-BP ag
COC(=O)C1=CN(CCCN2CCCC2=O)C=C(C(=O)OC)C1c1cccs1,0,-6,0,-2
CC(C)C1C(C#N)=C(N)Oc2n[nH]c(C(C)(C)C)c21 (stereo not given),1,-33,0,2
CC1CCN(S(=O)(=O)c2ccc(Cl)cc2)CC1,1,7,10,-1
COc1ccc(-c2csc(Nc3ccc(S(=O)(=O)Nc4cc(C)on4)cc3)n2)cc1C,-2,19,-1,-1
CC1(C)Oc2ccc(C(=O)N3CCCC3)cc2N(CC(=O)NCc2ccccc2)C1=O,-1,5,0,2
CCOc1cc(C=C2C(=O)c3ccccc3C2=O)ccc1OCC(=O)Nc1ccc(C)cc1,0,-107,0,113*
CCCNC(=O)Cn1c(=O)/c(=C\c2ccc(-c3ccc([N+](=O)[O-])cc3)o2)s/c1=C\C(=O)C(C)(C)C,16,-443,3,356*
Nc1ccc2c3c(cccc13)C(=O)N(c1ccccc1)C2=O,125*,-227,111*,235*
O=[N+]([O-])c1cccc(COc2ccc(CN3CCOCC3)cc2)c1,x,82*,x,-2
COc1ccc(N2CCN(C(=O)CN(C)S(=O)(=O)c3ccc4c(c3)c(=O)n(C)c(=O)n4C)CC2)cc1,0,-5,1,1
CC(=O)c1ccc(NC(=O)CCc2nnc3ccc(N4CCC5(CC4)OCCO5)nn23)cc1,x,65*,x,1
Cc1ccc(Sc2c(C=O)c3ccccc3n2C)cc1,-2,58*,0,9
CCc1ccc(C(=O)NCc2ccc(Cl)cc2)cc1,0,-3,-1,-1
CN(C)c1ccc(/C=C/c2ccc3ccccc3n2)cc1,10,-90,9,90*
Cc1ccc(C)c(C(=O)N(Cc2nc(-c3ccc(Cl)cc3)no2)C(C)C)c1,1,-17,28*,2
COc1ccc(C(=O)NNC(=S)NC(=O)c2ccc(Br)o2)cc1OC,-2,-9,-1,10
Cc1c(C(=O)O)sc(S(=O)(=O)N2CCN(C(=O)Cc3ccc(F)cc3)CC2)c1C(=O)O,x,52*,x,-1
O=C1N/C(=N\S(=O)(=O)c2ccccc2)S/C1=C\c1cc([N+](=O)[O-])ccc1O,x,-106,x,55*
CCOc1ccc(C2C=C(c3ccccc3)Nc3ncnn32)cc1 (stereo not given),0,x,0,x
CCc1cccc(NC(=O)Cn2ncn3c(cc4ccccc43)c2=O)c1,0,18,0,0
Cc1ccc(-c2noc(-c3c(C)noc3C)n2)cc1,1,-3,1,0
COc1cc(C(=O)Nc2ccc(S(=O)(=O)Nc3cnc4ccccc4n3)cc2)cc(OC)c1OC,x,7,x,-2
O=[N+]([O-])c1cccc(S(=O)(=O)Nc2nc3ccccc3nc2Nc2cccc(S(=O)(=O)N3CCCCC3)c2)c1,0,90*,0,11
COc1ccc(CCNC(=O)C2CCN(S(=O)(=O)c3ccc(OC)c(OC)c3)CC2)cc1OC,x,-3,x,-1
O=C(CCOc1ccccc1)Nc1ccc([N+](=O)[O-])cc1,-2,67*,0,1
SMILES,zfTRPN1 agonist,CRFR2-BP antag,TRPML3 agonist,CRFR2-BP ag
CCN(Cc1ccccc1)C(c1cccc(C#N)c1)c1nnnn1C(C)(C)C (stereo not given),-2,89*,1,-1
COc1ccc(S(=O)(=O)N2CCN(C(=O)CCCN3C(=O)NC4(CCCC4)C3=O)CC2)cc1,x,55*,x,-1
Cc1cccc(OCCCC(=O)NC(C)C)c1,2,82*,0,0
O=C(Nc1nnc(-c2ccccc2)o1)c1nc2ccccc2s1,x,-65,x,140*
CC(=O)c1cccc(NC(=S)NC(=O)Cc2ccc(Cl)cc2)c1,x,-87,x,63*
COCCOc1cc(NC(=O)c2sccc2Oc2ccc([N+](=O)[O-])cc2F)c(Cl)cc1Cl,-1,9,0,0

# Bioassay records from PubChem BioAssay.
